# Screening results (PubChem BioAssay)
# In the library only some 1.2% were active in any assay of this set; here they are far more common.
# proCasp3 act = activates human procaspase-3; P42574; recombinant procaspase-3 D3A, Ac-DEVD-pNA absorbance 405 nm; activation, % at 8.5 µM; 330,000 compounds, 0.11% hits; AID 463141;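 active means activation above the mean of all tested compounds plus 3 SD, cut at about 21% in these data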;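 further: 0% = DMSO alone and 100% = DMSO wells spiked with extra 5 µM PC-3 D3A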
#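 Compound: 8.5 µM single point, 0.8% DMSO / Material: Autoprocessing-dead procaspase-3 D3A mutant enzyme / Timing: 1 h preincubation plus 2 h reaction at 25 °C / Medium: Zinc-free HEPES/NaCl buffer with 0.01% Triton X-100 at pH 7.4 / Technique: 405 nm absorbance of p-nitroaniline, reads at 0 and 120 min / Repeats: one well per compound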
# IDE act = IDE (human) activation, cell-based | AID 493087 | HEK cells, FAbeta-B cleavage, fluorescence polarization; 0% vehicle, 100% cell-free pure enzyme wells | P14735 | activation, % at 5.96 µM | 340,000 compounds, 0.073% hits;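 active means activation above the mean of all tested compounds plus 3 SD, set per screening campaign, cut at about 17% in these data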
# proCasp7 act = counter-screen: procaspase-7 (human) activation; P55210; recombinant procaspase-7, Ac-DEVD-pNA absorbance 405 nm; D23A/D198A/D206A triple mutant, cannot self-cleave; scale: DMSO 0, 5 µM enzyme 100; activation, % at 8.5 µM; 330,000 compounds, 0.093% hits;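 active means percent activation above the screen-wide mean plus 3 SD, cut at about 25% in these data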
# Target sequence (P55210 whole entry D23A/D198A/D206A): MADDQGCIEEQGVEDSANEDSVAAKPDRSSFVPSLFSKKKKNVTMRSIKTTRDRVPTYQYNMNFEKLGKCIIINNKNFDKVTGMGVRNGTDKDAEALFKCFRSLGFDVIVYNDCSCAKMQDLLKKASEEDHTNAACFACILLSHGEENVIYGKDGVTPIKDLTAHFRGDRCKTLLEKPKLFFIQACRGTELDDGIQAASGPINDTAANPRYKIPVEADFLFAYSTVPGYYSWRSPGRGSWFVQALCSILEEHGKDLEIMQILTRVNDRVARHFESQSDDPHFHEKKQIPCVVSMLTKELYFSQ
#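 Assay system – Uncleavable procaspase-7 mutant enzyme · Quantity – 2 µM procaspase-7 mutant as dispensed · Times – 1 h preincubation, 2 h reaction · Dosing – single nominal 8.5 µM compound dose, 0.8% DMSO final · Buffer or medium – Zinc-free 50 mM HEPES buffer, pH 7.4, with NaCl and Triton X-100 · Detection – Epi-absorbance of released pNA at 405 nm, two timepoints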
# TPT1 inh = C. albicans TPT1 enzyme inhibition; AID 1962; inhibition, % at 5 µM; 300,000 compounds, 0.81% hits; recombinant caTPT1, FP RNA substrate dephosphorylation;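 active means inhibition above the mean of all tested compounds plus 3 SD, set per screening campaign, cut at about 24% in these data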;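 further: plate controls were DMSO alone for no effect and ferristatin control at 100 nM for full effect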
# IDE inh = inhibits human insulin-degrading enzyme in HEK cells. AID 434962. P14735. inhibition, % at 5.59 µM. FAbetaB cleavage, fluorescence polarization. 320,000 compounds, 0.41% hits;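 active means percent inhibition above the average of all tested compounds plus 3 SD, set per screening campaign, cut at about 16% in these data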;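 further: IDE supplied by intact live HEK cells; FP after avidin binding of uncleaved biotin substrate so inhibition keeps polarization high; 0% = DMSO wells and 100% = 60 µM reference IDE inhibitor Ii1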
# caTPT1 confirm = TPT1 (C. albicans) inhibition, confirmation; shares compounds with TPT1 inh; recombinant caTPT1, fluorescence polarization, RNase T1 coupled; inhibition, % at 5 µM; 2,400 compounds, 74% hits;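 active means inhibition above the primary screen limit, the mean inhibition of all tested compounds plus 3 SD, cut at about 25% in these data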
# RNase T1 counter = blocks Aspergillus oryzae RNase T1, a TPT1 counter-screen; AID 2153; inhibition, % at 5 µM; 2,400 compounds, 83% hits; shares compounds with TPT1 inh; RNase T1 cleavage, fluorescence polarization, 1536-well;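 active means inhibition above the solvent-only control well mean plus 3 SD, limit set per screening run, cut at about 23% in these data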;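 further: plate controls were DMSO wells with enzyme for no effect and wells without RNase T1 for full effect; inhibitors block cleavage so intact labeled substrate keeps polarization high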
# Target sequence (P00651 whole entry, looked up): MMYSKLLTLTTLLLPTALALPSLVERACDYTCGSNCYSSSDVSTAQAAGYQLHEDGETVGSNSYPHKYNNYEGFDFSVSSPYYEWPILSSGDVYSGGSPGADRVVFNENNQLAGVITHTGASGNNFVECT
# An asterisk follows results filed as active; . = not tested or not shown.
SMILES,proCasp3 act,IDE act,proCasp7 act,TPT1 inh,IDE inh,caTPT1 confirm,RNase T1 counter
CCN=c1scc(-c2ccc3c(c2)NC(=O)CO3)n1N=C1CCCC1,-11,7,-9,43*,6,39*,50*
Cc1cccc(C)c1Nc1c(-c2ccc(N3CCOCC3)cc2)nc2ncccn12,-1,-4,1,30*,3,34*,41*
O=C1NC(=S)N/C1=C\c1ccc(N2CCOCC2)cc1,2,3,-13,26*,2,26*,33*
CCOC(=O)CN1C(=O)S/C(=C/c2ccc3c(c2)n(C)c(=O)n3C)C1=O,-5,0,1,1,-2,.,.
Cc1ccc(-n2nc3c(N4CCC(C(=O)N5CCC(C(N)=O)CC5)CC4)nnc(C)c3c2C)cc1,2,0,-2,35*,4,40*,48*
Cc1cc(C)cc(Nc2ccc(C(=O)O)cc2N)c1,2,8,-7,29*,7,7,10
COc1cc(/C=C(\C#N)c2nc3ccccc3s2)ccc1OCC(=O)Nc1ccccc1,-12,1,-14,60*,28*,32*,44*
CCOC(=O)c1c(NC(=S)Nc2ccccc2)sc2c1CCN(CC)C2,-24,-6,-25,99*,1,86*,95*
Cc1ccc(C(=O)OCC(=O)Nc2cccc(S(=O)(=O)NC3=NCCCCC3)c2)c(C)c1,7,-3,9,1,-8,.,.
O=C(O)c1cc(-c2ccco2)nn1-c1ccc(Cl)cc1,.,1,.,.,.,.,.
CCOc1ccc(N2C(=O)CS/C2=C(\C(Cl)=C(Cl)Cl)[N+](=O)[O-])cc1,-4,6,-17,54*,-4,58*,70*
CCCCCCCCNC(=S)NCCN1CCCCC1,.,4,.,.,.,.,.
O=C1NC(=S)N/C1=C/c1cc([N+](=O)[O-])ccc1O,-3,-5,0,43*,-4,43*,52*
O=C(O)CC/C(=N\Nc1ccc([N+](=O)[O-])cc1S(=O)(=O)N1CCOCC1)c1cccs1,-4,0,-7,29*,1,41*,52*
Cc1ccccc1-n1c(SCC(=O)NC(N)=O)nc2sc(-c3ccccc3)cc2c1=O,-8,-5,4,31*,2,6,11
Cc1cc(-n2ccnc2)n2c(nc3ccccc32)c1C#N,-3,2,5,10,-2,.,.
O=c1cc(-c2ccc(O)cc2)oc2c1ccc1ccccc12,-8,0,4,.,7,.,.
N#CC1=C(N)SC(N)=C(C#N)C1Cc1ccccc1,-7,-7,-16,63*,12,50*,59*
Cc1cccc(Nc2nc(-c3ccccc3)c(C(=O)Nc3cccnc3)s2)c1,-13,-3,6,0,1,.,.
O=C(O)C(=O)/C(=C\c1cccc2ccccc12)c1ccc2ccccc2n1,-16,3,3,49*,5,89*,102*
CC(=O)N1C(=O)C(=C2C=C(C)OC(C)=C2)c2ccccc21,3,1,0,27*,-3,72*,55*
Cn1nc(C(=O)N2CCN(C(c3ccccc3)c3ccccc3)CC2)c2ccccc2c1=O,5,0,4,-1,0,.,.
CCN(CC)c1ccc(C(=O)O)cc1,-3,-2,-2,4,6,.,.
Nc1ncnc2c1ncn2[C@@H]1O[C@H](CNCc2ccccc2OCC(=O)N2CCCCC2)[C@@H](O)[C@H]1O,5,7,3,.,-2,.,.
COCCNC(=O)Cn1cc(/C=N/NC(=O)c2ccc(Oc3ccc(O)cc3)cc2)c2ccccc21,3,-1,0,2,-4,.,.
SMILES,proCasp3 act,IDE act,proCasp7 act,TPT1 inh,IDE inh,caTPT1 confirm,RNase T1 counter
COc1ccc(S(=O)(=O)Nc2cc(C(C)C)c(O)cc2C)cc1,1,2,2,-3,6,.,.
COc1ccccc1N1C(=O)S/C(=C\c2cc(C)n(C)c2C)C1=O,-12,0,-8,3,-1,.,.
CCOc1ccc(S(=O)(=O)N(C)CC(=O)NCc2ccccn2)cc1Cl,4,2,-3,1,4,.,.
O=C(CCN1C(=O)/C(=C\c2cccs2)SC1=S)Nc1ccccn1,-8,1,-12,32*,7,28*,41*
N=c1c(S(=O)(=O)c2ccc(Cl)cc2)cc2c(=O)n3ccccc3nc2n1C1CCCC1,-15,1,-13,10,-3,.,.
COc1nc(N)c(S(=O)(=O)c2ccccc2)cc1C#N,13,3,6,30*,-1,30*,41*
O=C1N/C(=C/c2ccc(N3CCOCC3)cc2)C(=O)N1Cc1ccc(F)cc1,-11,3,-2,-5,0,.,.
O=C(COC(=O)CCc1ccc(S(=O)(=O)N2CCOCC2)cc1)Nc1ccccc1OC(F)F,5,3,3,.,-2,.,.
CCN1CCN(c2c(/C=C3\SC(=S)N(Cc4ccco4)C3=O)c(C)c(C#N)c(=O)n2C)CC1,0,-62,-15,161*,66*,181*,172*
O=C(NCCNC(=O)c1ccco1)c1cccc(F)c1,1,0,12,47*,6,10,12
N#C/C(=C\Nc1ccc2cn[nH]c2c1)c1nc(-c2ccccc2)cs1,.,5,.,.,.,.,.
Cc1ccc(C(=O)O)cc1-c1ccc(/C=C2/NC(=O)N(c3ccccc3)C2=O)o1,-16,1,-5,3,-5,.,.
COc1ccccc1C1=Nn2c(COc3ccccc3)nnc2SC1,-8,.,-15,3,0,.,.
COc1ccc(C(=O)/C=C/c2cn(CC(O)CN3CCN(C)CC3)c3ccccc23)cc1OC (stereo not drawn),2,-7,-3,50*,1,61*,72*
COC(=O)c1ccc(OCCN2CCCCCC2)cc1,7,0,-10,2,3,.,.
O=C(C[n+]1cc(Br)cc2ccccc21)c1ccc(Br)cc1,0,1,-7,27*,5,36*,48*
CSc1nnc(C)c(/C=C/Nc2ccc(Cl)cc2)n1,-3,-3,-7,154*,3,121*,117*
COc1ccc(-n2c(SC)nc3sc4c(c3c2=O)CCN(C)C4)cc1,.,-3,.,.,.,.,.
COc1ccccc1N=Nc1nc(-c2ccccc2)c(-c2ccccc2)[nH]1,-4,-1,1,25*,3,33*,42*
